Experiments:
[1] = molecular target: T1, C-C chemokine receptor type 2 (Homo sapiens, UniProt P41597); assay: Displacement of [3H]INCB3344 from human CCR2 receptor expressed in human U2OS cell membrane assessed as residence time
Target sequence in this assay (P41597 whole entry, looked up): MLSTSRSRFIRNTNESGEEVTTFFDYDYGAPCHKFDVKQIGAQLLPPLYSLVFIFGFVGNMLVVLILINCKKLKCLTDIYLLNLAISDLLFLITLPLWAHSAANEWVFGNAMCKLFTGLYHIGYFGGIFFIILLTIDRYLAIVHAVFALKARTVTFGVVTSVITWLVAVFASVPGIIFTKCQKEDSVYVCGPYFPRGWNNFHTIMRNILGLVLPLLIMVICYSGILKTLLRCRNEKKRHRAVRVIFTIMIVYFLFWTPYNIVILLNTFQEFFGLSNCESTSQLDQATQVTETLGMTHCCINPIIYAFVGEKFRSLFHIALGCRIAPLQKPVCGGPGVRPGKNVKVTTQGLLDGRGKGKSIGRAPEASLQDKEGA

[2] = molecular target: T1, C-C chemokine receptor type 2; assay: Displacement of [3H]INCB3344 from human CCR2 receptor expressed in human U2OS cell membrane assessed as kinetic rate index at Ki by dual-point competition association assay relative to control
Target sequence in this assay (P41597 whole entry, looked up): as above

[3] = molecular target: T1, C-C chemokine receptor type 2; assay: Displacement of [125I]-CCL2 from human CCR2 receptor expressed in human U2OS cell membranes
Outline: (§1)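 Membranes from U2OS cells stably expressing human CCR2 were used in a ¹²⁵I-CCL2 displacement binding assay. The cells were grown at 37 °C, 5% CO₂ in McCoy's 5a with 10% FCS plus G418, hygromycin and zeocin selection. Ki was derived from IC₅₀ by the Cheng–Prusoff equation. Weak binders are reported as percent displacement at 1 μM. n = 3.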
Target sequence in this assay (P41597 whole entry): as the sequence (P41597 whole entry, looked up) above

[4] = molecular target: T1, C-C chemokine receptor type 2; assay: Displacement of [125I]-CCL2 from human CCR2 receptor expressed in human U2OS cell membrane at 1 uM relative to control; type: cell membranes
Outline: as §1
Target sequence in this assay (P41597 whole entry, looked up): as above

Row | Compound | TIME [1] | Ratio [2] | Ki [3] | inhibition [4]
1 | CC(C)[C@]1(C(=O)NCc2cc(C(F)(F)F)cc(C(F)(F)F)c2)CC[C@@H](NC2CCc3cc(Br)ccc32)C1 (stereo in doubt; 22b) [listing 1 of 2 here] | 1.28 h | – | – | –
2 | CC(C)[C@]1(C(=O)NCc2cc(C(F)(F)F)cc(C(F)(F)F)c2)CC[C@@H](NC2CCc3ccccc32)C1 (some centres undefined) | 0.158 h | 0.7 | 50 nM | –
3 | COc1cccc2c1CCC2N[C@@H]1CC[C@@](C(=O)NCc2cc(C(F)(F)F)cc(C(F)(F)F)c2)(C(C)C)C1 (some centres undefined) | – | – | – | 30%
4 | CC(C)[C@]1(C(=O)NCc2cc(C(F)(F)F)cc(C(F)(F)F)c2)CC[C@@H](NCc2ccccc2)C1 | – | – | 437 nM | –
5 | Cc1ccc2c(c1)C(N[C@@H]1CC[C@@](C(=O)NCc3cc(C(F)(F)F)cc(C(F)(F)F)c3)(C(C)C)C1)CC2 (some centres undefined) | – | 0.8 | 55 nM | –
6 | CC(C)[C@]1(C(=O)NCc2cc(C(F)(F)F)cc(C(F)(F)F)c2)CC[C@@H](NC2CCc3c(O)cccc32)C1 (some centres undefined) | – | 0.6 | 86 nM | –
7 | COc1cc2c(cc1OC)C(N[C@@H]1CC[C@@](C(=O)NCc3cc(C(F)(F)F)cc(C(F)(F)F)c3)(C(C)C)C1)CC2 (some centres undefined) | – | 0.7 | 3.9 nM | –
8 | COc1ccc2c(c1)CCC2N[C@@H]1CC[C@@](C(=O)NCc2cc(C(F)(F)F)cc(C(F)(F)F)c2)(C(C)C)C1 (some centres undefined) | – | 0.6 | 6.1 nM | –
9 | CC(C)[C@]1(C(=O)NCc2cc(C(F)(F)F)cc(C(F)(F)F)c2)CC[C@@H](NC2CCc3cc(Br)ccc32)C1 (mixture of isomers) [listing 1 of 2 here] | 1.57 h | 1.1 | – | –
10 | CC(C)[C@]1(C(=O)NCc2cc(C(F)(F)F)cc(C(F)(F)F)c2)CC[C@@H](NC2CCc3cc(F)ccc32)C1 (some centres undefined) | – | – | – | 30%
11 | CC(C)[C@]1(C(=O)NCc2cc(C(F)(F)F)cc(C(F)(F)F)c2)CC[C@@H](NC2CCc3cc(O)ccc32)C1 (some centres undefined) | – | 0.7 | 29 nM | –
12 | CC(C)[C@]1(C(=O)NCc2cc(C(F)(F)F)cc(C(F)(F)F)c2)CC[C@@H](NC2CCc3cc4c(cc32)OCO4)C1 (some centres undefined) | – | 0.6 | 6.3 nM | –
13 | CC(C)[C@]1(C(=O)NCc2cc(C(F)(F)F)cc(C(F)(F)F)c2)CC[C@@H](NC2CCCc3c(O)cccc32)C1 (some centres undefined) | – | 0.8 | 35 nM | –
14 | CC(C)[C@]1(C(=O)NCc2cc(C(F)(F)F)cc(C(F)(F)F)c2)CC[C@@H](NC2CCc3cc(Cl)ccc32)C1 (some centres undefined) | 0.933 h | 1.1 | 18 nM | –
15 | CC(C)[C@]1(C(=O)NCc2cc(C(F)(F)F)cc(C(F)(F)F)c2)CC[C@@H](NC2CCc3cc(Br)ccc32)C1 (stereo in doubt; 22b) [listing 2 of 2 here] | – | – | 289 nM | –
16 | CC(C)[C@]1(C(=O)NCc2cc(C(F)(F)F)cc(C(F)(F)F)c2)CC[C@@H](NC2CCc3cc(Br)ccc32)C1 (single isomer, unassigned; diastereomer 1) [listing 1 of 2 here] | 2.25 h | – | – | –
17 | CC(C)[C@]1(C(=O)NCc2cc(C(F)(F)F)cc(C(F)(F)F)c2)CC[C@@H](NC2CCc3ccc(C#N)cc32)C1 (some centres undefined) | – | 0.6 | 54 nM | –

Row | Compound | TIME [1] | Ratio [2] | Ki [3] | inhibition [4]
18 | CC(C)[C@]1(C(=O)NCc2cc(C(F)(F)F)cc(C(F)(F)F)c2)CC[C@@H](NC2CCSCC2)C1 | 0.0717 h | – | 31 nM | –
19 | CC(C)[C@]1(C(=O)NCc2cc(C(F)(F)F)cc(C(F)(F)F)c2)CC[C@@H](NC2CCOCC2)C1 | 0.04 h | – | 6.8 nM | –
20 | CC(C)[C@]1(C(=O)NCc2cc(C(F)(F)F)cc(C(F)(F)F)c2)CC[C@@H](NC2CCCCC2)C1 | 0.0317 h | – | 110 nM | –
21 | CC(C)[C@]1(C(=O)NCc2cc(C(F)(F)F)cc(C(F)(F)F)c2)CC[C@@H](NC2CCc3ccc(Cl)cc32)C1 (some centres undefined) | – | – | – | 28%
22 | CC(C)[C@]1(C(=O)NCc2cc(C(F)(F)F)cc(C(F)(F)F)c2)CC[C@@H](NC2CCCc3c(Br)cccc32)C1 (some centres undefined) | – | – | – | 48%
23 | CC(C)[C@]1(C(=O)NCc2cc(C(F)(F)F)cc(C(F)(F)F)c2)CC[C@@H](NC2CCc3cc(Br)ccc32)C1 (single isomer, unassigned; diastereomer 1) [listing 2 of 2 here] | – | – | 3.6 nM | –
24 | COc1cccc2c1CCCC2N[C@@H]1CC[C@@](C(=O)NCc2cc(C(F)(F)F)cc(C(F)(F)F)c2)(C(C)C)C1 (some centres undefined) | – | 0.7 | 27 nM | –
25 | CC(C)[C@]1(C(=O)NCc2cc(C(F)(F)F)cc(C(F)(F)F)c2)CC[C@@H](NC2CCc3c(N)cccc32)C1 (some centres undefined) | – | 0.8 | 43 nM | –
26 | CC(C)[C@]1(C(=O)NCc2cc(C(F)(F)F)cc(C(F)(F)F)c2)CC[C@@H](NC2CCCc3ccccc32)C1 (some centres undefined) | 0.0933 h | 0.6 | 33 nM | –
27 | CC(C)[C@]1(C(=O)NCc2cc(C(F)(F)F)cc(C(F)(F)F)c2)CC[C@@H](NC2CCc3c(C#N)cccc32)C1 (some centres undefined) | – | 0.8 | 70 nM | –
28 | CC(C)[C@]1(C(=O)NCc2cc(C(F)(F)F)cc(C(F)(F)F)c2)CC[C@@H](NCCCc2ccccc2)C1 | – | – | 134 nM | –
29 | CC(C)[C@]1(C(=O)NCc2cc(C(F)(F)F)cc(C(F)(F)F)c2)CC[C@@H](NC2CCc3cc(Br)ccc32)C1 (mixture of isomers) [listing 2 of 2 here] | – | – | 7.2 nM | –
30 | CC(C)[C@]1(C(=O)NCc2cc(C(F)(F)F)cc(C(F)(F)F)c2)CC[C@@H](NCCc2ccccc2)C1 | – | – | 2400 nM | –
31 | Cc1cccc2c1CCC2N[C@@H]1CC[C@@](C(=O)NCc2cc(C(F)(F)F)cc(C(F)(F)F)c2)(C(C)C)C1 (some centres undefined) | – | – | – | 26%
32 | CC(C)[C@]1(C(=O)NCc2cc(C(F)(F)F)cc(C(F)(F)F)c2)CC[C@@H](NC2CCCc3c(C(=O)O)cccc32)C1 (some centres undefined) | – | – | – | 0%
33 | COc1ccc2c(c1OC)CCC2N[C@@H]1CC[C@@](C(=O)NCc2cc(C(F)(F)F)cc(C(F)(F)F)c2)(C(C)C)C1 (some centres undefined) | – | – | 130 nM | –
